Measured values of several laboratories.
Lines come from different studies, so protocols differ.
Matrix: plasma

SMILES | host | route | dose | setting | endpoint | result
Cc1cc(S(=O)(=O)N[C@]2(C)C[C@H](N3CCN(CC4CCN(c5ccc6c(c5F)n(C)c(=O)n6C5CCC(=O)NC5=O)CC4)CC3)C2)ccc1Nc1ncc(C(F)(F)F)c(N2CCC[C@](C)(O)C2)n1 (some centres unmarked) | rat | intravenous | 2 mg/kg | – | clearance | 145 mL/min/kg
CCN(CC)Cc1ccc2cc(COC(=O)Nc3ccc(C(=O)NO)cc3)ccc2c1 | male Sprague-Dawley rat | oral | 10 mg/kg | – | CL/F | 20.2 mL/min/kg
CNC(=O)c1cc(Oc2ccc(NC(=O)Nc3ccc(Cl)c(C(F)(F)F)c3)cc2)ccn1 | male Sprague-Dawley rat | oral | 100 mg/kg | single dose | CL/F | 96.7 mL/min/kg
CNS(=O)(=O)c1ccc(Nc2ncc(C(F)(F)F)c(N3CCC[C@](C)(O)C3)n2)c(C)c1 | rat | intravenous | 2 mg/kg | – | clearance | 31 mL/min/kg
[2H]C([2H])([2H])NC(=O)c1cc(Oc2ccc(NC(=O)Nc3ccc(Cl)c(C(F)(F)F)c3)cc2)ccn1 | rat | oral | 40 mg/kg | single dose | CL/F | 2.67 mL/min/kg
Cc1cc(S(=O)(=O)N[C@H]2CC[C@H](CN3CCN(c4cccc(NC5CCC(=O)NC5=O)c4)CC3)CC2)ccc1Nc1ncc(C(F)(F)F)c(N2CCC[C@](C)(O)C2)n1 (some centres unmarked) | rat | intravenous | 2 mg/kg | – | clearance | 43 mL/min/kg
CCOc1c([C@H](C)n2nc(C)c3c(N)ncnc32)cc(Cl)c(F)c1[C@@H]1CNC(=O)C1 | male Sprague-Dawley rat | oral | 2 mg/kg | single dose | CL/F | 10.3 mL/min/kg
C=CC(=O)N1CCC([C@@H]2CCNc3c(C(N)=O)c(-c4ccc(Oc5ccccc5)cc4)nn32)CC1 | Sprague-Dawley rat | oral | 16 mg/kg | – | CL/F | 224 mL/min/kg
C1=C/COCc2cc(ccc2OCCN2CCCC2)Nc2nccc(n2)-c2cccc(c2)COC/1 | rat | oral | 36 mg/kg | – | CL/F | 11700 mL/h
CC[C@@H]([C@H](C)O)n1ncn(-c2ccc(N3CCN(c4ccc(OC[C@@H]5CO[C@@](Cn6cncn6)(c6ccc(F)cc6F)C5)cc4)CC3)cc2)c1=O | Sprague-Dawley rat | oral | 40 mg/kg | – | CL/F | 79 mL/min/kg
Cc1nc(Nc2ncc(C(=O)Nc3c(C)cccc3Cl)s2)cc(N2CC[C@H](O)C2)n1 | male Sprague-Dawley rat | intravenous | 1 mg/kg | – | clearance | 6.83 mL/min/kg
CC[C@H](C)[C@H](NC(=O)[C@@H]1CCCN1C(=O)CNC(=O)[C@H](Cc1ccccc1)NC(=O)[C@H](CC(N)=O)NC(=O)[C@H](CC(N)=O)NC(=O)[C@H](CO)NC(=O)[C@H](CO)NC(=O)[C@H](Cc1c[nH]cn1)NC(=O)[C@H](CCCNC(=N)N)NC(=O)[C@H](CC(C)C)NC(=O)[C@H](Cc1ccccc1)NC(=O)[C@H](CCC(=O)O)NC(=O)[C@H](C)NC(=O)[C@H](CC(C)C)NC(=O)[C@H](CCCNC(=N)N)NC(=O)[C@H](CCC(N)=O)NC(=O)[C@@H](NC(=O)[C@H](C)NC(=O)[C@@H]1CSSC[C@H](NC(=O)[C@H](CCCCN)NC(=O)CC[C@H](NC(=O)CCCCCCCCCCCCCCCCCCC(=O)O)C(=O)O)C(=O)N[C@@H](CC(N)=O)C(=O)N[C@@H]([C@@H](C)O)C(=O)N[C@@H](C)C(=O)N[C@@H]([C@@H](C)O)C(=O)N1)[C@@H](C)O)C(=O)N[C@@H](CC(C)C)C(=O)N1CCC[C@H]1C(=O)N1CCC[C@H]1C(=O)N[C@H](C(=O)N[C@@H](CC(N)=O)C(=O)N[C@H](C(=O)NCC(=O)N[C@@H](CO)C(=O)N[C@@H](CC(N)=O)C(=O)N[C@H](C(=O)N1CCC[C@H]1C(N)=O)[C@@H](C)O)C(C)C)[C@@H](C)O | male Sprague-Dawley rat | subcutaneous | 30 nmol/kg | single dose | CL/F | 0.112 mL/min/kg
Cc1cc(S(=O)(=O)NC2CC(N3CCN(CC4CCN(c5cccc6c5n(C)c(=O)n6C5CCC(=O)NC5=O)CC4)CC3)C2)ccc1Nc1ncc(C(F)(F)F)c(N2CCC[C@](C)(O)C2)n1 (some centres unmarked) | rat | intravenous | 2 mg/kg | – | clearance | 37 mL/min/kg
CC(=O)O[C@@H]1CC[C@@]2(C)[C@@H](CC[C@]3(C)[C@@H]2C(=O)C=C2[C@@H]4[C@@H](C)[C@H](C)CC[C@]4(C)CC[C@]23C)[C@@]1(C)C(=O)O | female Wistar rat | oral | 1 mg/kg | single dose | CL/F | 0.332 mL/min/kg
C[C@H]1Oc2cc(cnc2N)-c2c(nn(C)c2C#N)CN(C)C(=O)c2ccc(F)cc21 | male Sprague-Dawley rat | oral | 10 mg/kg | single dose | CL/F | 66.7 mL/min/kg
CNS(=O)(=O)c1ccc(Nc2ncc(C(F)(F)F)c([C@H]3CC[C@@](C)(O)CC3)n2)c(C)c1 | rat | intravenous | 2 mg/kg | – | clearance | 7 mL/min/kg
Cc1nc(Nc2ncc(C(=O)Nc3c(C)cccc3Cl)s2)cc(N2CC[C@@H](N)C2)n1 | male Sprague-Dawley rat | intravenous | 1 mg/kg | – | clearance | 135 mL/min/kg
